# Where a SMILES comes first, the peptide text is derived from it. [ ]: non-standard residue; d: D form. Tic = O=C(O)[C@@H]1Cc2ccccc2CN1; dTic = O=C(O)[C@H]1Cc2ccccc2CN1; 2Thi = N[C@@H](Cc1cccs1)C(=O)O
# Columns and labels:
# Melanocortin receptor 5 = Melanocortin receptor 5 (Mus musculus, UniProt P41149); experiment: In vitro activation of mouse recombinant Melanocortin-5 receptor.
# How it was run: (§1)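 HEK-293 cells stably expressing the mouse receptor (calcium phosphate transfection, G418 1 mg/mL selection) were transfected with a CRE/β-galactosidase reporter. Lysates were read with ONPG at 37 °C (OD405), normalized to protein (OD595) and forskolin. EC50 came from nonlinear least-squares fitting, duplicate experiments in quadruplet.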
# Melanocortin receptor 3 [1] = biological target: T1, Melanocortin receptor 3 (Mus musculus, UniProt P33033); experiment: In vitro activation of mouse recombinant Melanocortin-3 receptor.; how it was run: as §1
# T1 sequence (P33033 whole entry): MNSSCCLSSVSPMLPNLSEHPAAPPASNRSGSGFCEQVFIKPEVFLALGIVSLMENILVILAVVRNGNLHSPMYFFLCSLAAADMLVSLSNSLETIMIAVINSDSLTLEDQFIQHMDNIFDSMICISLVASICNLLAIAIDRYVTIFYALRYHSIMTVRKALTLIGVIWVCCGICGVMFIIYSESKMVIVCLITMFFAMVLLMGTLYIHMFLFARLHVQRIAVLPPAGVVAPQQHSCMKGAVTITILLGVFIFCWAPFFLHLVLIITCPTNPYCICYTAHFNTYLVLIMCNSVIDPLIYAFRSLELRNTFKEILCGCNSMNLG
# Melanocortin receptor 4 = Melanocortin receptor 4 (Mus musculus, UniProt P56450); experiment: In vitro activation of mouse recombinant Melanocortin-4 receptor.; how it was run: as §1
# Sequence of Melanocortin receptor 4 (P56450 whole entry): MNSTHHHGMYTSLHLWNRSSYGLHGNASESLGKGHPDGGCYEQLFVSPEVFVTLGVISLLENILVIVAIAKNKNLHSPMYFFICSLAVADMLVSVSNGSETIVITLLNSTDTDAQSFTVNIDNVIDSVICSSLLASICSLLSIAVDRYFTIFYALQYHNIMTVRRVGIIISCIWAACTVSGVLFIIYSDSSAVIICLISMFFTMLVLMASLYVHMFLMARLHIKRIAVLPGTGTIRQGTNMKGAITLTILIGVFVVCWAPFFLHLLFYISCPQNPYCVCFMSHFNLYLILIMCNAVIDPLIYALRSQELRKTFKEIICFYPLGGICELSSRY
# [2] = biological target: Melanocyte-stimulating hormone receptor (Mus musculus, UniProt Q01727); experiment: In vitro activation of mouse recombinant Melanocortin-1 receptor.; how it was run: as §1
# Sequence of Melanocyte-stimulating hormone receptor (Q01727 whole entry): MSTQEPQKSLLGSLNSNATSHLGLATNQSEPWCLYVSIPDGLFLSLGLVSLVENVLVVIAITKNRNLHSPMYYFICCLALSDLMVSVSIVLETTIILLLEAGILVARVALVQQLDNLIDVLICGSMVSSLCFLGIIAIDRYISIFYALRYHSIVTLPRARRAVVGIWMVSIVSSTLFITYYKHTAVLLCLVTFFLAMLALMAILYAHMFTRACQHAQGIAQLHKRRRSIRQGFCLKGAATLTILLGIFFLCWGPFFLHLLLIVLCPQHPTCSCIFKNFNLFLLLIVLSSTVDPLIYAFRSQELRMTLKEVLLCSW
# Melanocortin receptor 3 [3] = biological target: T1, Melanocortin receptor 3; experiment: Agonist activity of compound in mouse Melanocortin-3 receptor (mMC3R); Slight agonist; assay type: functional
# How it was run: as §1, with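 “reporter. At 48 h they were stimulated for 6 h with peptide (10^-4–10^-12 M) or forskolin (10^-4 M) in DMEM with 0.1 mg/mL BSA and 0.1 mM IBMX.” for “reporter.”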
# Sequence of Melanocortin receptor 5 (P41149 whole entry): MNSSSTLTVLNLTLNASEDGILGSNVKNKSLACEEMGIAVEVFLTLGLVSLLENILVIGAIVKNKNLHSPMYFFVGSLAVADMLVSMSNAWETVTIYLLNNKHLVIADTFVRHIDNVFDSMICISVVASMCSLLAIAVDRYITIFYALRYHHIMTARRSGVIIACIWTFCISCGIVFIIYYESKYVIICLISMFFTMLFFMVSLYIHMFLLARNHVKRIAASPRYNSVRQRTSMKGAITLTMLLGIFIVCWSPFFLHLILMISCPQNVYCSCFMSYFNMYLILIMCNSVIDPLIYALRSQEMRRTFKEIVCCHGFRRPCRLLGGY
Structure (SMILES),EC50 (Melanocortin receptor 5),EC50 (Melanocortin receptor 3 [1]),EC50 (Melanocortin receptor 4),EC50 [2],EC50 (Melanocortin receptor 3 [3])
CC(=O)N[C@@H](Cc1csc2ccccc12)C(=O)N[C@H](Cc1ccccc1)C(=O)N[C@@H](CCCN=C(N)N)C(=O)N[C@@H](Cc1c[nH]c2ccccc12)C(N)=O,0.381 µM,19.8 µM,0.211 µM,4.4 µM,–
CC(=O)N[C@@H](Cc1c[nH]c2ccccc12)C(=O)N[C@H](Cc1ccccc1)C(=O)N[C@@H](CCCN=C(N)N)C(=O)N[C@@H](Cc1c[nH]c2ccccc12)C(N)=O,0.507 µM,10.3 µM,0.528 µM,5.4 µM,–
CC(=O)N[C@@H](Cc1ccc2ccccc2c1)C(=O)N[C@H](Cc1ccccc1)C(=O)N[C@@H](CCCN=C(N)N)C(=O)N[C@@H](Cc1c[nH]c2ccccc12)C(N)=O,0.606 µM,14.7 µM,2.9 µM,9.5 µM,–
CC(=O)NC1(C(=O)N[C@H](Cc2ccccc2)C(=O)N[C@@H](CCCNC(=N)N)C(=O)N[C@@H](Cc2c[nH]c3ccccc23)C(N)=O)CCc2ccccc2C1 (stereo partly specified),2.4 µM,–,0.714 µM,7.73 µM,–
CC(=O)N1CCC[C@H]1C(=O)N[C@H](Cc1ccccc1)C(=O)N[C@@H](CCCN=C(N)N)C(=O)N[C@@H](Cc1c[nH]c2ccccc12)C(N)=O (Ac-P[dF]RW-NH2),0.684 µM,15 µM,1.5 µM,4.25 µM,–
CC(=O)N1Cc2ccccc2C[C@H]1C(=O)N[C@H](Cc1ccccc1)C(=O)N[C@@H](CCCNC(=N)N)C(=O)N[C@@H](Cc1c[nH]c2ccccc12)C(N)=O (Ac-[Tic][dF]RW-NH2),0.369 µM,11.8 µM,2.9 µM,2.6 µM,–
CC(=O)N1Cc2ccccc2C[C@@H]1C(=O)N[C@H](Cc1ccccc1)C(=O)N[C@@H](CCCN=C(N)N)C(=O)N[C@@H](Cc1c[nH]c2ccccc12)C(N)=O (Ac-[dTic][dF]RW-NH2),12 µM,> 100 µM,11.7 µM,11.3 µM,–

# Other lines, results leading:
EC50 (Melanocortin receptor 5),EC50 (Melanocortin receptor 3 [1]),EC50 (Melanocortin receptor 4),EC50 [2],EC50 (Melanocortin receptor 3 [3]),Structure (SMILES)
0.0925 µM,2.27 µM,0.128 µM,0.176 µM,–,CC(=O)N[C@@H](Cc1ccncc1)C(=O)N[C@H](Cc1ccccc1)C(=O)N[C@@H](CCCN=C(N)N)C(=O)N[C@@H](Cc1c[nH]c2ccccc12)C(N)=O
0.4 µM,–,0.887 µM,1.15 µM,Partial agonist,CC(=O)N[C@@H](Cc1cccnc1)C(=O)N[C@H](Cc1ccccc1)C(=O)N[C@@H](CCCN=C(N)N)C(=O)N[C@@H](Cc1c[nH]c2ccccc12)C(N)=O
0.143 µM,11.9 µM,0.0706 µM,0.503 µM,–,CC(=O)N[C@@H](Cc1ccccc1)C(=O)N[C@H](Cc1ccccc1)C(=O)N[C@@H](CCCNC(=N)N)C(=O)N[C@@H](Cc1c[nH]c2ccccc12)C(N)=O
2.24 µM,> 100 µM,1.5 µM,7.1 µM,–,CC(=O)N[C@H](Cc1ccc2ccccc2c1)C(=O)N[C@H](Cc1ccccc1)C(=O)N[C@@H](CCCNC(=N)N)C(=O)N[C@@H](Cc1c[nH]c2ccccc12)C(N)=O
2.98 µM,> 100 µM,2.17 µM,11.5 µM,–,CC(=O)N[C@H](Cc1ccccc1)C(=O)N[C@H](Cc1ccccc1)C(=O)N[C@@H](CCCNC(=N)N)C(=O)N[C@@H](Cc1c[nH]c2ccccc12)C(N)=O
0.3 µM,9 µM,1 µM,1.8 µM,–,CC(=O)N[C@@H](C)C(=O)N[C@H](Cc1ccccc1)C(=O)N[C@@H](CCCN=C(N)N)C(=O)N[C@@H](Cc1c[nH]c2ccccc12)C(N)=O
1.26 µM,> 100 µM,6.2 µM,6.6 µM,–,CC(=O)N[C@H](Cc1c[nH]c2ccccc12)C(=O)N[C@H](Cc1ccccc1)C(=O)N[C@@H](CCCNC(=N)N)C(=O)N[C@@H](Cc1c[nH]c2ccccc12)C(N)=O
0.138 µM,–,0.506 µM,–,–,CC(=O)N[C@H](Cc1cnc[nH]1)C(=O)N[C@H](Cc1ccccc1)C(=O)N[C@@H](CCCNC(=N)N)C(=O)N[C@@H](Cc1c[nH]c2ccccc12)C(N)=O
0.0405 µM,2.95 µM,0.0912 µM,0.203 µM,–,CC(=O)N[C@@H](Cc1cccs1)C(=O)N[C@H](Cc1ccccc1)C(=O)N[C@@H](CCCNC(=N)N)C(=O)N[C@@H](Cc1c[nH]c2ccccc12)C(N)=O (Ac-[2Thi][dF]RW-NH2)
